Measured values published in ChEMBL document CHEMBL2016500, “Discovery and evaluation of spirocyclic derivatives as antagonists of the neuropeptide Y5 receptor” (Bioorg Med Chem Lett, 2012).
pKi: −log10 of the molar value. Activity calls are given as the source filed them. The rule behind the calls is not given here.

Key:
[1] = target: T1, Neuropeptide Y receptor type 5 (Homo sapiens, UniProt Q15761); assay: Displacement of [125I]PPY from human recombinant NPYY5 receptor expressed in insect Sf9 membranes; assay type: cell membranes
T1 sequence (Q15761 whole entry): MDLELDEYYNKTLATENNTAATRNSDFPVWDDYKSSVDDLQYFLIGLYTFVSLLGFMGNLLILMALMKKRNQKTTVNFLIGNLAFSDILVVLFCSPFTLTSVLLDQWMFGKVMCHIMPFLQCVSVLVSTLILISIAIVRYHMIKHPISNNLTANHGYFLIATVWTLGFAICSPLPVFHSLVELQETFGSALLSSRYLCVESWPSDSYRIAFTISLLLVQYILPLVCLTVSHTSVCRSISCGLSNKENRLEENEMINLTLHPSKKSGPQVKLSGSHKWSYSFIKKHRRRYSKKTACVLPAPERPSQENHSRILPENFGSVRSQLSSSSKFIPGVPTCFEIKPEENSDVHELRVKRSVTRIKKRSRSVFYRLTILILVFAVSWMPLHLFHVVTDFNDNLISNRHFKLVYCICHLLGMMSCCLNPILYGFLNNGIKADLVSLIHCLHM

[2] = system: Liver microsomes; assay: Intrinsic clearance in human liver microsomes; assay type: ADME, Microsome
Summary of the method: (§1)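 Metabolic stability in human or rat liver microsome preparations. Total intrinsic clearance scaled from in vitro microsomal half-life, given in […].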

[3] = system: Liver microsomes; assay: Intrinsic clearance in rat liver microsomes; assay type: ADME, Microsome; summary of the method: as §1
[4] = Ratio of unbound fraction in rat brain at 5 mg/kg bid to Ki for human recombinant NPYY5 receptor expressed in insect Sf9 membranes; assay type: ADME, organism-based, Membrane; parameters: dose 5 mg/kg; conditions: in vivo
Summary of the method: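 Unbound drug concentrations were measured in plasma and brain of diet-induced obese rats dosed at 5 mg/kg bid. The ratio is unbound brain concentration divided by Ki.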

[5] = Half life in rat; assay type: ADME, organism-based; conditions: in vivo
[6] = system: Rattus norvegicus; assay: Antiobesity activity in diet-induced obese rat assessed as decrease body weight at 5 mg/kg bid; assay type: functional, organism-based; parameters: dose 5 mg/kg
Summary of the method: (§2)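 Diet-induced obese rats dosed 5 mg/kg bid over a 4-day study. Food intake and body weight followed.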

[7] = target: T2, Neuropeptide Y receptor type 1 (Homo sapiens, UniProt P25929); assay: Binding affinity to human NPYY1
T2 sequence (P25929 whole entry): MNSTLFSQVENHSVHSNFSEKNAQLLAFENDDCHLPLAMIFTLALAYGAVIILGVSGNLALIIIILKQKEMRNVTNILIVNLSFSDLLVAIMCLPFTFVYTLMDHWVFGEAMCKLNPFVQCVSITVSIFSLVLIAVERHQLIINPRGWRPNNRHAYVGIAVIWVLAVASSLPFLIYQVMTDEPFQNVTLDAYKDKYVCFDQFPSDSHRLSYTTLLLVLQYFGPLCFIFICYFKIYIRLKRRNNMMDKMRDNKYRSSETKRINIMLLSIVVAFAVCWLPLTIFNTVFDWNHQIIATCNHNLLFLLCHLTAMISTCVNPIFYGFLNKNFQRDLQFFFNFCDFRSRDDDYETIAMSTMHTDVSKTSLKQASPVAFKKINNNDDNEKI

[8] = Oral bioavailability in rat; assay type: ADME, organism-based; conditions: in vivo
[9] = system: Plasma; assay: Unbound fraction in diet-induced obese rat plasma at 5 mg/kg bid; assay type: ADME, organism-based; parameters: dose 5 mg/kg; conditions: in vivo
Summary of the method: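 Diet-induced obese rats given 5 mg/kg bid. Unbound drug concentrations measured in plasma and brain.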

[10] = system: Rattus norvegicus; assay: Antiobesity activity in diet-induced obese rat assessed as decrease in food intake at 5 mg/kg bid; assay type: functional; parameters: scale not given: the % may be the effect or the level left; summary of the method: as §2
[11] = system: Brain; assay: Unbound concentration in diet-induced obese rat brain at 5 mg/kg bid; conditions: in vivo
[12] = Ratio of unbound fraction in plasma to brain in rat; assay type: ADME, cell-free
Summary of the method: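 Unbound fraction measured separately in rat plasma and in rat brain; the value is expressed as fu,plasma/fu,brain.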

Row | Compound | pKi [1] | CLint [2] | CLint [3] | further results
1 | O=C(Nc1ccn(-c2ccccc2F)n1)NC1CCC2(CC1)OC(=O)c1ccncc12 (mixture of isomers) | 6.07 | – | – | –
2 | CN(C(=O)Nc1ccn(-c2ccccc2F)n1)[C@H]1CC[C@]2(CC1)OC(=O)c1ccccc12 | 9.15 | 24 mL/min/kg | 165 mL/min/kg | –
3 | CN(C(=O)Nc1ccn(-c2ccccc2F)n1)[C@H]1CC[C@]2(CC1)OC(=O)c1ccncc12 | 9.10 | < 7 mL/min/kg | 28 mL/min/kg | –
4 | CN(C(=O)Nc1ccn(-c2ccccc2F)n1)[C@H]1CC[C@@]2(CC1)Cc1cnccc1C(=O)O2 | 6.73 | – | – | –
5 | CN(C(=O)Nc1cnc(-c2ccccc2)cn1)[C@H]1CC[C@]2(CC1)OC(=O)c1ccncc12 | 9.00 | < 6 mL/min/kg | < 25 mL/min/kg | Ratio [4]: 25; half-life [5]: 2 h; Activity [6]: inactive; pKi [7]: < 5.00; bioavailability [8]: 80%; Cp(f) [9]: 67 nM; Activity [10]: <10%; Concentration [11]: 27 nM; Ratio [12]: 3.3
6 | CN(C(=O)Nc1cnc(-c2ccccc2)cn1)[C@H]1CC[C@@]2(CC1)OC(=O)c1ccncc12 | 9.05 | < 7 mL/min/kg | 12 mL/min/kg | –
7 | CN(C(=O)Nc1ccn(-c2ccccc2F)n1)[C@H]1CC[C@]2(CC1)OCc1ccccc12 | 8.00 | 67 mL/min/kg | > 1120 mL/min/kg | –
8 | O=C1O[C@]2(CC[C@@H](N(CC(F)(F)F)C(=O)Nc3cnc(-c4ccccc4)cn3)CC2)Cc2ccccc21 | 5.63 | < 7 mL/min/kg | – | –
9 | O=C1O[C@]2(CC[C@H](C(=O)Nc3ccn(-c4ccccc4F)n3)CC2)c2cnccc21 | – | – | – | Activity [6]: Active
10 | O=C(CC1CCC2(CC1)Cc1ccccc1C(=O)O2)Nc1cnc(-c2ccccc2)cn1 (mixture of isomers) | 6.52 | – | – | –

Further compounds by rising pKi [1], results first:

Row | pKi [1] | CLint [2] | CLint [3] | Compound | further results
11 | 7.09 | < 26 mL/min/kg | 86 mL/min/kg | CN(C(=O)Nc1cnc(-c2ccccc2)cn1)[C@H]1CC[C@@]2(CC1)Cc1cnccc1C(=O)O2 | –
12 | 7.66 | – | – | CN(C(=O)Nc1ccn(-c2ccccc2F)n1)[C@H]1CC[C@@]2(CC1)OC(=O)c1ccccc12 | –
13 | 7.96 | – | – | CCN(C(=O)Nc1cnc(-c2ccccc2)cn1)[C@H]1CC[C@@]2(CC1)Cc1ccccc1C(=O)O2 | –
14 | 8.10 | 68 mL/min/kg | > 1120 mL/min/kg | CN(C(=O)Nc1ccn(-c2ccccc2F)n1)[C@H]1CC[C@]2(CC1)COc1ccccc12 | –
15 | 8.30 | – | – | CC(C)(C)S(=O)(=O)N[C@H]1CC[C@H](C(=O)Nc2ccc(C(F)(F)F)cn2)CC1 | –
16 | 8.34 | 59 mL/min/kg | 333 mL/min/kg | CN(C(=O)Nc1cnc(-c2ccccc2)cn1)[C@H]1CC[C@@]2(CC1)Cc1ccccc1C(=O)O2 | –
17 | 8.62 | 28 mL/min/kg | 290 mL/min/kg | CN(C(=O)Nc1ccn(-c2ccccc2F)n1)[C@H]1CC[C@@]2(CC1)Cc1ccccc1C(=O)O2 | –
